Compound activity deposited in PubChem BioAssay by Sanford-Burnham Center for Chemical Genomics.
This is a sample that favours compounds with a hit; in the whole collection about 1.5% have one here.
PPC-1+TRAIL kill – PPC-1 cancer cell killing with TRAIL present. PPC-1 cells + TRAIL, ATPLite viability luminescence. cell killing (% activity), % at 4 µM or 5 µM. hit rate 0.41% among 220,000;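 active = cell killing above 50% in the first pass at 4 µM, then a duplicate retest at 5 µM averaging 50% or more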;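 also: plate controls were cells with TRAIL plus DMSO for no effect and medium-only wells lacking cells for full effect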
FLuc inhib CS – Photinus pyralis luciferase inhibition counter-screen. P08659. ATPLite firefly luciferase biochemical luminescence, 10 min. inhibition, % at 10 µM. hit rate 1.5% among 200,000. AID 1006;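 active = inhibition above about 50% when tested at 10 µM, limit read from the data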
Target sequence (P08659 whole entry, looked up): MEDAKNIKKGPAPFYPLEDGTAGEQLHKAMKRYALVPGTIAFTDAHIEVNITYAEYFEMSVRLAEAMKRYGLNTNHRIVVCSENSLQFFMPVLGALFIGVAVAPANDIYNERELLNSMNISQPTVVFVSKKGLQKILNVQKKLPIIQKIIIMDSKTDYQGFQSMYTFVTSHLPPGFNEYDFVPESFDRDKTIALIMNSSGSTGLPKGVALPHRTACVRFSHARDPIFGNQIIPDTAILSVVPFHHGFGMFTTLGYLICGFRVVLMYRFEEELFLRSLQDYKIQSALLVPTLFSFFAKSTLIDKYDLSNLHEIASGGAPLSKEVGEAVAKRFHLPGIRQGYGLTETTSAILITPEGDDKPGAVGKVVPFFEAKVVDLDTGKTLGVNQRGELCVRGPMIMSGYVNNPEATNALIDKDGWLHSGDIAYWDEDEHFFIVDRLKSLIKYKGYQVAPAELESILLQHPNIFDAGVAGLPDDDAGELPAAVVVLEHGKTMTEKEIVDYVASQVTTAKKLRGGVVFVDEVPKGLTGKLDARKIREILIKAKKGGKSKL
C8 TRAIL sens – caspase-8 TRAIL sensitization. NB7+C8 cells + TRAIL, ATPlite viability luminescence. inhibition (viability loss, TRAIL sensitization), % at 10 µM. hit rate 1% among 360,000. AID 624354;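 active = compounds causing at least 50% loss of cell viability in the single-dose screen, relative to plate controls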
FLuc act counter – firefly luciferase counter-screen for stimulation assays | ATPlite luciferase biochemical, luminescence, 10 min; 0 = ATP-free wells, 1 = DMSO control | AID 1027 | 200,000 tested, under 10 active | P08659 | activation factor at 10 µM;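 active = luciferase activation factor, scaled between plate controls, of at least 2 with compound at 10 µM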
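Assay system: Luciferase/luciferin detection reagent, cell-free biochemical luciferase assay / Read-out: luciferase activation / Benchmarks: No-ATP low control, compound-free enzyme-plus-ATP high control / Medium: PBS buffer for ATP / Detection: luminescence measurement of luciferase light output / Schedule: 10 min at ambient temperature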
* hit, by the source's call; x = no result shown; ! = not confirmed by another sample.

SMILES	PPC-1+TRAIL kill	FLuc inhib CS	C8 TRAIL sens	FLuc act counter
O=C(Nc1ccc2ccccc2n1)c1ccccc1Cl	x	x	37	x
O=C(Oc1c(CN2CCOCC2)cc(Cl)c2cccnc12)c1ccccc1	x	-7	37	1.1
COC(=O)c1ccccc1N/C=C/C(=O)c1ccc(Br)cc1	7	1	8	1
COc1cc(/C=C/c2nc3ccccc3c(=O)[nH]2)ccc1OC(F)F	x	x	56*	x
CC(=O)OCC1=C[C@@H]2OC(=O)C3=CO[C@@H](O[C@@H]4O[C@H](CO)[C@@H](O)[C@H](O)[C@H]4O)[C@H]1[C@@H]32	x	x	3	x
Cn1c(=O)c2c(SCC(=O)Nc3ccccc3F)nc(C3CC3)nc2n(C)c1=O	x	x	50*	x
Cc1ccccc1/C(N)=N/OC(=O)c1ccc(F)cc1	22	92*	24	0.1
CC(C)N(CC(=O)Nc1ccc(Cl)cc1C(F)(F)F)C(=O)CCl	24	-4	95*	1
COc1ccc(C(=O)/C=C2\C(=O)Nc3ccc(Br)cc32)cc1	x	x	59*	x
Cc1cnc(NC(=O)c2ccc3c(c2)C(=O)N(Cc2ccco2)C3=O)s1	-17	6	-6	0.9
COc1cccc(C(=O)O/N=C(\N)c2ccc(C)cc2)c1	x	x	39	x
C/C(=N\NC(=O)c1cc2ccccc2cc1O)c1cccs1	x	x	53*	x
COc1cc(/C=N/NC(=O)c2ccc3c(c2)OCCO3)cc(Br)c1O	x	x	33	x
COc1ccc(C(=O)C=Cc2ccc3c(c2)OCO3)cc1OC	x	x	-1	x
Cc1ccc(S(=O)(=O)N2CCC(C(=O)NCCc3ccc(S(N)(=O)=O)cc3)CC2)cc1	53*	-5	-6	1.1
CCOC(=O)C1=CCN(S(=O)(=O)c2ccccc2Cl)C1c1cccc(Cl)c1 (configuration not stated)	x	x	12	x
Cc1ccn2cc(C(=O)Nc3ccc4c(c3)OCCO4)nc2c1	43	73*	62*	0.3
Cc1ccc(C(=O)O/N=C2\CCCc3ccccc32)cc1	19	94*	32	0.1
O=C(COC(=O)CCC(=O)c1cccs1)NCc1ccccc1	6	-2	-2	1
COc1ccccc1CNC(=O)COC(=O)c1ccc2c(=O)n3c(nc2c1)CCCCC3	x	x	3	x
O=C(c1ccc(Cl)cc1)c1cnc(Nc2ccccc2Cl)s1	37	58*	19	0.4
Cc1cc(C)c2sc(N(CCCN(C)C)C(=O)c3ccc(S(=O)(=O)N(C)Cc4ccccc4)cc3)nc2c1	x	x	47	x
Cc1cc(O)c(C(=O)/C=C/c2cccc([N+](=O)[O-])c2)c(=O)o1	15	x	33	x
COc1ccc(C(=O)Nc2ccc(Cl)c(S(=O)(=O)N3CCOCC3)c2)cc1	x	x	30	x
O=C(Nc1ccccc1)Nc1nnc(-c2ccccc2)o1	20	1	7	1
SMILES	PPC-1+TRAIL kill	FLuc inhib CS	C8 TRAIL sens	FLuc act counter
O=C(NC(=S)Nc1ccccn1)c1ccc([N+](=O)[O-])cc1	13	59*	47	0.4
Cc1ccc(C(CNC(=O)c2ccco2)N2CCN(C)CC2)cc1 (configuration not stated)	x	x	-13	x
Cn1cc(S(=O)(=O)CC(=O)N2CCCc3ccccc32)c2ccccc21	37	-8	65*	1.1
COc1ccc(OCC(=O)N/N=C/c2ccc(N(C)C)cc2)cc1	5	63*	25	0.4
COC(=O)C1=NNC2(c3ccc(C)cc3)C(=O)N(c3ccc(C)cc3)C(=O)C12 (configuration not stated)	-8	-6	7	1.1
COc1ccc(Cl)cc1CC=NNC(=O)c1cccc(C)c1O	x	x	3	x
O=C(COC(=O)c1ccccc1NC(=O)C1CC1)c1ccc2c(c1)OCCO2	11	72*	x	0.3
CC(C)CNC(=S)N1CCC(Cc2ccccc2)CC1	x	x	-22	x
CN(C)CCCNC(=O)c1ccc(-c2cc3nc(NCc4cccnc4)n(C)c(=O)c3s2)cc1	x	x	7	x
Cc1ccc2c(c1C)-c1c(ccc(C)c1C)C(=O)C2=O	x	x	58*	x
Cn1cc(/C=C2/SC(=O)N(c3ccccc3)C2=O)c2ccccc21	7	-2	-1	1
Cc1ccc(N(CCC#N)C(=O)CCl)cc1C	3	-2	87*	1
Cc1cc(C)n2nc(C(=O)OCC(=O)Nc3ccc(F)cc3F)nc2n1	x	x	-9	x
CC(=O)N(C)c1ccc(NC(=O)Nc2ccccc2C)cc1	12	54*	15	0.5
Fc1ccc(-n2nnc(-c3cccnc3Cl)n2)cc1	35	66*	42	0.3
C=CCSc1nnc(NC(=O)c2ccc3c(c2)OCCO3)s1	x	x	31	x
CC(=O)c1ccc(N=Nc2ccc(N(C)C)cc2)cc1	45	53*	78*	0.5
CCc1ccc2nc3sc(C(=O)O)cc3cc2c1	36	68*	28	0.3
OCCC1CN(Cc2cccn2-c2ncccn2)CCN1C1CCCC1 (configuration not stated)	9	-2	-5	1
COc1ccc(OC)c2sc(N(CCN(C)C)C(=O)/C=C/c3cccs3)nc12	x	x	93*	x
O=C(/C=C/c1cccs1)c1ccc(Br)cc1	4	61*	11	0.4
O=C(Oc1cccc(/C=N/NC(=O)c2ccccn2)c1)c1ccc([N+](=O)[O-])cc1	x	x	68*	x
NC1=NC[C@H](CC2CCCCC2)N1CCc1cc(C(F)(F)F)cc(C(F)(F)F)c1	12	x	60*	x
O=C(/C=C/N1CCOCC1)c1coc2ccccc12	17	54*	23	0.5
CCCCC(=O)Nc1ccc(C2C(=O)c3ccccc3C2=O)cc1	x	x	48*	x
SMILES	PPC-1+TRAIL kill	FLuc inhib CS	C8 TRAIL sens	FLuc act counter
CC(=NNc1nc2ccccc2s1)c1ncccn1	x	x	23	x
O=C(NCc1ccccc1Cl)c1cccc2c1C(=O)c1ccc(-c3ccc(OC(F)(F)F)cc3)cc1S2(=O)=O	x	x	54*	x
CC1(C)Cc2c(sc(NC(=O)c3ccco3)c2C#N)CO1	44	75*	42	0.2
Cc1ccc(Cl)cc1N1CCN(C(=O)c2cc3c(=O)[nH]c4ccccc4c3n2C)CC1	50*	-3	48	1
O=C(Nc1ccccn1)c1ccc2c(=O)n3c(nc2c1)CCCCC3	x	x	60*	x
O=C(/C=C\Nc1ccccn1)c1ccc(Cl)cc1	71*	91*	82*	0.1
CCc1nnc(NC(=O)CSc2ccc(-c3ccc(C)cc3)nn2)s1	40	55*	42	0.4
COc1ccc(NC(=O)CSc2ncccc2C(=O)OC(C)C)cc1OC	2	-3	8	1
COC(=O)C1=C(C)NC(C)=C(C(=O)OC)C1c1ccc2ccccc2n1	29	-5	1	1
COc1ccc(-c2cc3nc4c(c(=O)n3[nH]2)CCC4)cc1	23	52*	27	0.5
Cc1ccc(S(=O)(=O)n2ccc3c(OCCOCCNCc4ccc(F)cc4)cccc32)cc1	x	x	53*	x
